Source: PubChem BioAssay (several laboratories)
This is a sample that favours compounds with a hit; in the whole collection about 1.4% have one here.
ATG4B inhibitor: ATG4B protease inhibitors, primary screen, biochemical, fluorescence, uHTS | AID 504462, 2011 | ATG4B cleavage of LC3-PLA2, NBD-HPC fluorescence, 1 h | inhibition, % at 8.33 µM | Cysteine protease ATG4B (Homo sapiens), Q9Y4P1 | 340,000 tested, 0.51% active; in the data active = inhibition above about 40%
UCH37 DUB inh: inhibitors of human UCH37 deubiquitinase, primary screen, biochemical, Ub-AMC cleavage, fluorescence. Ubiquitin carboxyl-terminal hydrolase isozyme L5 (Homo sapiens), Q9Y5K5. purified proteasome/UCH37. inhibition, % (no concentration beside the values). 330,000 tested, 0.33% active;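 active = mean inhibition over replicate wells above about 20%, limit read from the data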;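 note: 0% = compound-free wells with enzyme and 100% = wells lacking proteasome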
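assay system = human UCH37 enzyme supplied as purified proteasome complex | amount = proteasome at 0.15 nM in the dispensed enzyme solution | schedule = 30 min compound-proteasome preincubation then 25 min substrate reaction, room temperature | measured by = fluorescence, ex 355 nm, em 460 nm | benchmarks = no-proteasome wells (full inhibition) and compound-free wells (no inhibition)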
TbMetRS inhib: T. brucei MetRS inhibitors, primary screen, biochemical, luminescence | 360,000 tested, 0.4% active | inhibition, % at 11.9 µM | methionyl-tRNA synthetase (Trypanosoma brucei brucei) | AID 624268, 2012 | purified T. brucei MetRS, ATP depletion, Kinase-Glo luminescence;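 active = inhibition above a per-plate cutoff of the control wells' mean inhibition plus 3 SD, cut at about 5.5% in these data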;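 note: 0% = DMSO wells median and 100% = median of wells with control inhibitor compound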
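Material: parasite MetRS enzyme / Replication: singlicate, one well per compound / Signal: luminescence of leftover ATP / Schedule: 2 h aminoacylation at 25 °C after 15 min preincubation / Medium: HEPES-MgCl2-KCl buffer plus DTT, spermine, BSA, pyrophosphatase / Doses: 11.9 µM single point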
Rin1 Abl inh: inhibitors of Rin1-Abl protein binding, primary screen, biochemical, TR-FRET | Tyrosine-protein kinase ABL1 (Homo sapiens) + Ras and Rab interactor 1 (Homo sapiens), … | inhibition, % at 7.35 µM | 360,000 tested, 0.4% active; in the data active = inhibition above about 5%, passing the limit was not always enough
An asterisk follows results filed as active; · = not tested or not shown.

SMILES | ATG4B inhibitor | UCH37 DUB inh | TbMetRS inhib | Rin1 Abl inh
O=c1c2ccccc2c(-c2cccc(C(F)(F)F)c2)nn1-c1ccccc1 | 12 | 4 | 0 | 0
O=C(NN=Cc1cc([N+](=O)[O-])c(N2CCOCC2)cc1N1CCOCC1)c1cccnc1 | · | 23* | · | ·
COc1cc(/C=C2/C(=O)NN(c3ccc(Cl)c(Cl)c3)C2=O)cc([N+](=O)[O-])c1O | 38 | 22* | 0 | 0
CCCNC(=O)c1ccc2c(=O)c(O)c(-c3cccc(Br)c3)[nH]c2c1 | 4 | -5 | 0 | 3
Cc1c(C)[n+](=O)c2c(n1[O-])C(Br)CCC2Br (stereo not given) | 14 | 6 | -1 | -2
CC1=C(/C=C/C(C)=C/C=C/C(C)=C/CO)C(C)(C)CCC1 | -30 | 78* | 0 | -1
CN(N=Cc1cccs1)c1cc(=O)n(C)c(=O)[nH]1 | · | 21* | · | ·
CCN(CC)C(=O)C1=C(C)NC(=S)NC1c1cccs1 (stereo not given) | 3 | 27* | -1 | -2
CC1CCN(C(=O)c2ccc3ccccc3c2)CC1 | 1 | 2 | -1 | -2
COc1ccccc1N1CCN(C(=O)NCc2cccc(C(F)(F)F)c2)CC1 | 44* | 3 | 0 | 0
CC(C)(C)c1cc(=O)n(-c2ccccc2)[nH]1 | 9 | 2 | 3 | 13*
CCN(CC)C(=O)c1sc(NC(=O)c2c(OC)cccc2OC)c(C#N)c1C | 0 | 29* | -1 | 1
COc1ccc(CSc2nnnn2C)cc1F | -7 | 6 | -1 | -3
C=CCC[C@H](Cc1ccc(F)cc1)C(=O)OC[C@H](Cc1c[nH]c2ccccc12)NC(=O)[C@@H](CC=C)CC(=O)NCCO | -10 | 25* | 0 | -2
Nc1c(C(=O)NC2CC2)sc2nc3c(c(-c4ccco4)c12)CC/C3=C/c1ccco1 | 32 | 6 | 1 | 13*
O=C(Nc1ccc(Cl)cc1)c1ccc2c(c1)S(=O)(=O)c1ccccc1C2=O | 4 | 28* | 0 | 0
O=C(CNS(=O)(=O)c1ccc(Cl)cc1)N/N=C/c1ccco1 | 1 | · | 2 | 0
Cc1ccc(NC(=O)COC(=O)C2CCN(c3ccc(C(F)(F)F)cn3)CC2)cc1C | -4 | -2 | 0 | 3
CC(=O)c1cccc2c(O)c(C3=Nc4ccccc4C3=O)[nH]c12 | -13 | 28* | 0 | -4
O=C(NC(NC1CCS(=O)(=O)C1)C(=O)c1cccs1)c1ccccc1 (stereo not given) | -10 | 2 | · | ·
CCC(=O)N1c2ccc(S(=O)(=O)CCC(=O)NCc3cccs3)cc2CC1C (stereo not given) | -3 | 1 | -1 | -1
N#CC(=NNc1ccc([N+](=O)[O-])cc1)C(=N)N1CCCCC1 | · | 23* | · | ·
CC(=NNC(=O)c1ccccc1O)C1C(=O)c2ccccc2C1=O | · | 21* | · | ·
N#Cc1c(NC(=O)c2ccccc2Cl)n(Cc2ccccc2)c2nc3ccccc3nc12 | 52* | · | 6.8* | 8
O=C(/C=C/c1ccccc1)NNC1=NS(=O)(=O)c2ccccc21 | -11 | 23* | 0 | -2
SMILES | ATG4B inhibitor | UCH37 DUB inh | TbMetRS inhib | Rin1 Abl inh
Nc1cccc(CCc2nc3cc4ccccc4cc3[nH]2)c1 | -1 | 5 | 4 | -8
CCOc1ccccc1OCCC(=O)OCC(=O)Nc1c(C)nn(-c2ccccc2)c1C | -2 | -1 | -1 | 1
Cc1[nH]c2ccc(Br)cc2c(=O)c1CN1CCOCC1 | -6 | 3 | 35* | 7
O=C(Cn1ccc2ccccc2c1=O)NCCC(=O)N1CCN(C(=O)c2ccco2)CC1 | -3 | -1 | -1 | 0
Cc1ccc(C2(C)NC(=O)N(CC(=O)NNC(=O)c3ccccc3)C2=O)cc1 (stereo not given) | -5 | 1 | 0 | -3
COc1ccccc1N1CCN(N=Cc2cc(OC)c(OC)c(OC)c2)CC1 | · | 3 | · | ·
O=c1cc(-c2cccc([N+](=O)[O-])c2)[nH][nH]1 | -1 | 7 | -1 | 4
O=C(O)C1Nc2c(C(=O)N3CCOCC3)cccc2C2C=CCC12 (stereo not given) | 2 | 6 | 0 | 6.8*
Cc1cccc(CSc2nc3sc(C)c(C)c3c(=O)n2Cc2ccco2)c1 | 28 | 6 | 0 | -2
CCOc1ccc(OCCCC(=O)N2CCN(S(=O)(=O)c3ccc(Cl)cc3)CC2)cc1 | -4 | 5 | 0 | 58*
CSCC[C@H](NC(=O)CC(C)(C)C)c1nc2ccccc2[nH]1 | 2 | 1 | -1 | 2
Nc1c(N2CCCC2)cc(Cl)c2nonc12 | 37 | 87* | 1 | 0
O=C(Cn1nnc(-c2ccc3c(c2)OCO3)n1)Nc1ccccc1C(=O)O | 6 | 5 | 0 | 0
Cc1cc(C)c(NC(=O)c2cc(C(=O)O)ccc2C(=O)O)c([N+](=O)[O-])c1 | 5 | 47* | 0 | -4
O=C(COc1cccc2cccnc12)NN=Cc1ccccc1O | · | -7 | · | ·
CCN(CC)CCNC(=O)c1ccc(NC2=NC3CS(=O)(=O)CC3S2)cc1 (stereo not given) | -9 | -2 | 0 | 1
O=Cc1ccc(Sc2nnc(-c3ccccc3)o2)c([N+](=O)[O-])c1 | 49* | 8 | 0 | -3
Nc1c(N2CCOCC2)cc(Cl)c2nonc12 | -9 | 8 | 0 | -11
CCN(CC(=O)NCc1cccs1)C(=O)CCOc1ccccc1C | -4 | 0 | -1 | 1
O=C(NN=Cc1sc(=O)[nH]c1-[n+]1ccccc1)c1ccccc1[O-] | · | 20* | · | ·
CC1CCN(S(=O)(=O)c2cc(Br)cc(C(=O)NC3=NCCS3)c2)CC1 | -4 | 4 | -1 | 1
COc1ccc2c(c1)c(C(=O)O)c(C)n2CCc1ccc(OC)c(OC)c1 | -1 | 2 | 0 | 2
C/C(CC(=O)Nc1ccccn1)=N\NC(=O)c1ccc(C)cc1 | 12 | · | -1 | 0
CCC1(CC)NC(=O)NC1=O | -12 | 32* | -1 | -1
CC(C)c1ccc(OCC(=O)N2CCc3ccccc3C2)cc1 | 17 | 6 | -1 | -1
O=S(=O)(O)c1ccc(NN=Cc2ccccc2O)cc1 | -1 | 23* | 0 | -1
O=C(Nc1ccc(Cl)cn1)C1CCCN1S(=O)(=O)c1ccccc1 (stereo not given) | 3 | 6 | 0 | -1
